Publication PMC4358770 (Journal of medicinal chemistry, 2010)
Like-named read-outs stand apart in the source and are kept apart here. Each block holds one compound with its values, some of them ahead of it.

Tests used:
NTPDase1 = biological target: T1, NTPDase1 (Homo sapiens, UniProt P49961); experiment: NTPDase1 hydrolysis assay; format: in vitro ADME; conditions: 100 μM substrate; vs 100 μM ATP set at 100%
T1 sequence (P49961 1-510): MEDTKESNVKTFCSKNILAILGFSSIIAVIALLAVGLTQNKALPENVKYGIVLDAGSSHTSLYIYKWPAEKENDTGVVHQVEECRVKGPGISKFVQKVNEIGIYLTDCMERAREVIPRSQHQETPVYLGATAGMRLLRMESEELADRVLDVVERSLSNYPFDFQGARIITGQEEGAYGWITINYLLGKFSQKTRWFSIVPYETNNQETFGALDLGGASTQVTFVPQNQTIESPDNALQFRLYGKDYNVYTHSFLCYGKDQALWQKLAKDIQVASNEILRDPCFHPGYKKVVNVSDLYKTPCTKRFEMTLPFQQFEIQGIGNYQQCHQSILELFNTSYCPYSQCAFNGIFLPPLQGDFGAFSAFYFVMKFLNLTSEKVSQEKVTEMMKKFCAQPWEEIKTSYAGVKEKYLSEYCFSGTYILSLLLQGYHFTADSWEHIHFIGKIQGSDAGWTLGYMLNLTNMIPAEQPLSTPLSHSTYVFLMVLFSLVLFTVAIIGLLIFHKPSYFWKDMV

turkey P2Y1 receptor = turkey P2Y1 receptor (Meleagris gallopavo, UniProt P49652); format: cell-based
NTPDase2 = biological target: T2, NTPDase2 (Homo sapiens, UniProt Q9Y5L3); experiment: NTPDase2 hydrolysis assay; format: in vitro ADME; conditions: 100 μM substrate; vs 100 μM ATP set at 100%
T2 sequence (Q9Y5L3 1-495): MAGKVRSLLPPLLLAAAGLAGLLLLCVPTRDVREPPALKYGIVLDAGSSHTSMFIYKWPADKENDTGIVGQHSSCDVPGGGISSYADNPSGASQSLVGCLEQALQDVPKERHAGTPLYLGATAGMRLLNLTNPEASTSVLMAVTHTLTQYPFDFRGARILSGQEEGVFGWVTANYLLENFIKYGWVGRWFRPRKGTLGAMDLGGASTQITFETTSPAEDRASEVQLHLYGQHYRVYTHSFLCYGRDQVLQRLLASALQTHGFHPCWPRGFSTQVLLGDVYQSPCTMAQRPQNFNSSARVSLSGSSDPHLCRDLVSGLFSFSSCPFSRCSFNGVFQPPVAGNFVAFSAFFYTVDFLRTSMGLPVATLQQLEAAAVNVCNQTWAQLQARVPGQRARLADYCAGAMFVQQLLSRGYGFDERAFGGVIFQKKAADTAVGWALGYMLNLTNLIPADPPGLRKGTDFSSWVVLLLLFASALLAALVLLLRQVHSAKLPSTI
Method in brief: (§1)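 Enzymes were transiently expressed in COS-7 cells. Crude protein extracts were made by sonication, 300g clearing at 4 °C and storage at −80 °C, with protein measured by Bradford. Extract was preincubated 3 min at 37 °C in Tris-Ringer buffer, pH 7.4. […] Activity of untransfected-cell extract was subtracted.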

NTPDase3 = biological target: T3, NTPDase3 (Homo sapiens, UniProt O75355); experiment: NTPDase3 hydrolysis assay; format: in vitro ADME; conditions: 100 μM substrate; vs 100 μM ATP set at 100%
T3 sequence (O75355 1-529): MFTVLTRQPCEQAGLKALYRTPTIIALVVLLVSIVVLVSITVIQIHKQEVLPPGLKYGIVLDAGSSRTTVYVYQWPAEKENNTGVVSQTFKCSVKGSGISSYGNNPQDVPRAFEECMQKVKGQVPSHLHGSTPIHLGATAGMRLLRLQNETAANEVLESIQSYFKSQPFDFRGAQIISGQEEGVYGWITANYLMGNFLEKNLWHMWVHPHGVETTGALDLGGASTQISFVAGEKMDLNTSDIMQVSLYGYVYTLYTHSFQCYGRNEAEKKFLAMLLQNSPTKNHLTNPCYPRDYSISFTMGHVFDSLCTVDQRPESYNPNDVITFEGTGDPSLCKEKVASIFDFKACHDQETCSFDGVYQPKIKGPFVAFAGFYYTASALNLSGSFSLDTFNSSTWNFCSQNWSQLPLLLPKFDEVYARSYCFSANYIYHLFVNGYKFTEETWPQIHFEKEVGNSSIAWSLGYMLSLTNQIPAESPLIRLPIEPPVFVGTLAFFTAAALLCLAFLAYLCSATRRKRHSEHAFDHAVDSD
Method in brief: as §1

human NPP3 = biological target: T4, human NPP3 (Homo sapiens, UniProt O14638); experiment: NPP3 hydrolysis assay; format: in vitro ADME; conditions: 100 μM substrate; vs 100 μM ATP set at 100%
T4 sequence (O14638 1-875): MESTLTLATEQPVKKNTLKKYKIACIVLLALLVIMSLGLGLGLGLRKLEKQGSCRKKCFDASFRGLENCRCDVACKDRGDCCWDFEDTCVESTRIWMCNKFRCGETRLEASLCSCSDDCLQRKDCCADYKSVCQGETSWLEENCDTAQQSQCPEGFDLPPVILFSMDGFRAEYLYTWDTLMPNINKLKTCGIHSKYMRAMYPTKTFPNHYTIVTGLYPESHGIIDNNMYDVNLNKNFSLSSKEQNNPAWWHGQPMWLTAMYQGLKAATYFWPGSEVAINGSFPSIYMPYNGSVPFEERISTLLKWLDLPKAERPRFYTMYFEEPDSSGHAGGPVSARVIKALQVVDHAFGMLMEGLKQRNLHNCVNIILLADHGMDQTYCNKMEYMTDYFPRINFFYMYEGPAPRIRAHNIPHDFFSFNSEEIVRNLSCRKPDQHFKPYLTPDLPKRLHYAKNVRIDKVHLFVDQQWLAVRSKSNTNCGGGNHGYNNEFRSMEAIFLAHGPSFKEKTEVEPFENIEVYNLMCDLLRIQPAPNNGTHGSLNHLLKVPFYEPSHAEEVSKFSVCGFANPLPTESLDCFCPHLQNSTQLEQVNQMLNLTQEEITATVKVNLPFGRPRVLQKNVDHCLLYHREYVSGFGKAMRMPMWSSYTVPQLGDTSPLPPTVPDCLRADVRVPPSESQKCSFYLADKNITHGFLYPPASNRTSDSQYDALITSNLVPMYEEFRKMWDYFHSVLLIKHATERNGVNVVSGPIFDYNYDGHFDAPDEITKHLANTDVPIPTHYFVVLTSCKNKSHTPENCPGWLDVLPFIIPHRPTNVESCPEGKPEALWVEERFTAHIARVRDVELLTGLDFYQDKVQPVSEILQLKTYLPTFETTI

rabbit IOP [1] = conditions: topically applied to New Zealand white rabbits; cited from earlier work
[2] = pH 1.4, 37 °C; cited from earlier work
[3] = Stability in human blood serum at 37 °C; format: in vitro ADME
[4] = biological target: calf intestine alkaline phosphatase (Bos taurus, UniProt P19111); experiment: Hydrolysis by alkaline phosphatase; conditions: for degradation by alkaline phosphatase after 3 h: 0.2 mg analogue/77.5 μL, 12.5 units of AP, 37 °C; for resistance to hydrolysis by alkaline phosphatase: over 30 min at 37 °C
[5] = cited from earlier work
P2Y1R = conditions: read-out: EC50 at P2Y1R; cited from earlier work
rabbit IOP [6] = experiment: IOP measurements in normotensive rabbits; format: in vivo, New Zealand white rabbits
Method in brief: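 Male New Zealand white rabbits (2.5 ± 0.5 kg) on a 12 h/12 h light/dark cycle. Test compound was applied unilaterally to the cornea at 100 μM in 10 μL, with 0.9% saline vehicle in the contralateral eye. Design was blinded, with two baseline readings by rebound tonometer and follow-up to 8 h. Dose–response used 1 nM–100 μM, taking the maximal response per dose. […] Mean-time effect was the time from 50% maximal IOP decrease to 50% recovery. Mean ± SEM of 8–10 experiments.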

[7] = pKa and ionization of the terminal phosphate/phosphonate; format: physicochemical; conditions: pH 7.4, terminal phosphate/phosphonate
[8] = Chemical stability at pH 1.4 and 37 °C, monitored by HPLC; format: physicochemical; conditions: for t1/2 of hydrolysis at pH 1.4: pH 1.4, 37 °C, KCl/HCl buffer
[9] = human blood serum/RPMI-1640, 37 °C

Chain of calf intestine alkaline phosphatase (P19111 20-533): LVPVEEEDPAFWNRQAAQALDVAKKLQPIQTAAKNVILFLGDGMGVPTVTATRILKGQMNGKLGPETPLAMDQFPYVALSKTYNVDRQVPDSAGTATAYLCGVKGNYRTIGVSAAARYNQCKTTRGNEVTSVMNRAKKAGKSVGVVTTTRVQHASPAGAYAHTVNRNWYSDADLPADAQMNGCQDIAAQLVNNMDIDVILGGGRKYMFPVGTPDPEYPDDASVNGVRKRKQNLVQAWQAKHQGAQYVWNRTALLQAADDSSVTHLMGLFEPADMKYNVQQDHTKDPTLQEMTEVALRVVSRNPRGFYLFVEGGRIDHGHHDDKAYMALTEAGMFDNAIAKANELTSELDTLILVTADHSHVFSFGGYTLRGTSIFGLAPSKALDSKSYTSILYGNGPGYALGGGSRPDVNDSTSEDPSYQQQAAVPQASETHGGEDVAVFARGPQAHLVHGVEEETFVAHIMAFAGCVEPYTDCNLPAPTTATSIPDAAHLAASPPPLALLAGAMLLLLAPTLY
Chain of turkey P2Y1 receptor (P49652 whole entry): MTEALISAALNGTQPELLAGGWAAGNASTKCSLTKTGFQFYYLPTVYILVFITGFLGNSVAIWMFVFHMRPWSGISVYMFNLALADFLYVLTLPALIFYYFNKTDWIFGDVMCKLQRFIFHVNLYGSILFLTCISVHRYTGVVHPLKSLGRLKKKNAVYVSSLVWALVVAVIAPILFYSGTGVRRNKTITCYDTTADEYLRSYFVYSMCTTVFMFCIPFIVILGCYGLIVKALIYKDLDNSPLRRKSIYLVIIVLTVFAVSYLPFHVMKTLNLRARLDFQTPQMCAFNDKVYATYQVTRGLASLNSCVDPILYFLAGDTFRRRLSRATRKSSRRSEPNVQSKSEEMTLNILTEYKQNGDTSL

Compound: BP(=O)(OC[C@H]1O[C@@H](n2cnc3c(N)nc(SC)nc32)[C@H](O)[C@@H]1O)OP(=O)(O)C(Cl)(Cl)P(=O)(O)O (stereo partly drawn) [analogue 12B, 2-MeS-adenosine-5′-O-(α-boranotriphosphate)-β,γ-CCl2]
relative hydrolysis by NTPDase1 (NTPDase1): completely resistant
fold less potent at P2Y1R than the A isomer 12A (turkey P2Y1 receptor; B isomer vs A isomer): 2 fold
relative hydrolysis by NTPDase2 (NTPDase2): completely resistant
relative hydrolysis by NTPDase3 (NTPDase3): completely resistant
relative hydrolysis by NPP3 (human NPP3): completely resistant

Compound: Nc1ncnc2c1ncn2[C@@H]1O[C@H](COP(=O)(O)OP(=O)(O)OP(=O)(O)OC[C@@H]2O[C@H](n3cnc4c(N)ncnc43)[C@@H](O)[C@H]2O)[C@@H](O)[C@H]1O [Ap3A, diadenosine triphosphate]
effect on IOP (increase or reduction) (rabbit IOP [1]): increase IOP

Compound: BP(=O)(OC[C@H]1O[C@@H](n2cnc3c(N)nc(SC)nc32)[C@H](O)[C@@H]1O)OP(=O)(O)CP(=O)(O)O (stereo partly drawn) [analogue 3, 2-MeS-α-B,β,γ-CH2-ATP]
t1/2 of hydrolysis at pH 1.4 [2]: 14.5 h

half-life at 0.248 mM ([3]; human, human blood serum diluted with RPMI-1640 medium): 1410 min
degradation by alkaline phosphatase after 3 h [4]: 87%
Compound: CSc1nc(N)c2ncn([C@@H]3O[C@H](COP(=O)(O)OP(=O)(O)O)[C@@H](O)[C@H]3O)c2n1 [analogue 7, 2-MeS-ADP]

Compound: Nc1ncnc2c1ncn2[C@@H]1O[C@H](COP(=O)(O)OP(=O)(O)OP(=O)(O)OP(=O)(O)OP(=O)(O)OC[C@H]2O[C@@H](n3cnc4c(N)ncnc43)[C@H](O)[C@@H]2O)[C@@H](O)[C@H]1O [Ap5A, diadenosine pentaphosphate]
effect on IOP (increase or reduction) (rabbit IOP [1]): increase IOP

Compound: BP(=O)(OCC1OC(n2cnc3c(N)nc(SC)nc32)C(O)C1O)OP(=O)(O)C(F)(F)P(=O)(O)O (stereo not drawn) [analogue 10, α-borano-β,γ-CF2-2-MeS-ATP]
resistance to hydrolysis by alkaline phosphatase [4]: completely resistant

fraction ionized at physiological pH [7]: 9%
Compound: CSc1nc(N)c2ncn([C@@H]3O[C@H](COP(=O)(O)OP(=O)(O)CP(=O)(O)O)[C@@H](O)[C@H]3O)c2n1 [analogue 1, 2-MeS-β,γ-CH2-ATP]
t1/2 in human blood serum [5]: 12.1 h
EC50 (P2Y1R): 80 nM
duration of the reduction in IOP (mean-time effect) (rabbit IOP [6]; 100 μM, 10 μL): 3.5 h

Compound: BP(=O)(OC[C@H]1O[C@@H](n2cnc3c(N)nc(SC)nc32)[C@H](O)[C@@H]1O)OP(=O)(O)CP(=O)(O)O (some centres unmarked) [analogue 3B]
EC50 (P2Y1R): 17200 nM

Compound: CC(C)OC(=O)CCC/C=C\C[C@@H]1[C@@H](CC[C@@H](O)CCc2ccccc2)[C@H](O)C[C@@H]1O [latanoprost]
duration of the reduction in IOP (mean-time effect) (rabbit IOP [6]; commercial drug, 0.005%, 40 μL): 5.5 h

Compound: Nc1ncnc2c1ncn2[C@@H]1O[C@H](COP(=O)(O)OP(=O)(O)OP(=O)(O)OP(=O)(O)O)[C@@H](O)[C@H]1O [Ap4, adenosine tetraphosphate]
effect on IOP (increase or reduction) (rabbit IOP [1]): reduced

starting material remaining at pH 1.4 ([8]; pH 1.4, after 30 days): 61%
Compound: CSc1nc(N)c2ncn([C@@H]3O[C@H](COP(=O)(O)C(F)(F)P(=O)(O)O)[C@@H](O)[C@H]3O)c2n1 [analogue 13, 2-MeS-adenosine-5′-O-diphosphate-α,β-difluoromethylene]

Compound: Nc1ncnc2c1ncn2[C@@H]1O[C@H](COP(=O)(O)OP(=O)(O)O)[C@@H](O)[C@H]1O [ADP]
half-life in human blood serum [3, 9]: 1.4 h
degradation by alkaline phosphatase after 3 h [4]: completely degraded

Compound: Nc1ncnc2c1ncn2[C@@H]1O[C@H](COP(=O)(O)OP(=O)(O)OP(=O)(O)OP(=O)(O)OC[C@H]2O[C@@H](n3cnc4c(N)ncnc43)[C@H](O)[C@@H]2O)[C@@H](O)[C@H]1O [Ap4A, diadenosine tetraphosphate]
effect on IOP (increase or reduction) (rabbit IOP [1]): reduced

t1/2 of hydrolysis at pH 1.4 [8]: 65 h
degradation in human blood serum over 24 h [3, 9]: 15%
Compound: CSc1nc(N)c2ncn([C@@H]3O[C@H](COP(=O)(O)OP(=O)(O)C(Cl)(Cl)P(=O)(O)O)[C@@H](O)[C@H]3O)c2n1 [analogue 9, β,γ-CCl2-2-MeS-ATP]
duration of the reduction in IOP (mean-time effect) (rabbit IOP [6]; 100 μM, 10 μL): 4.5 h

hydrolysis of the starting material at pH 1.4 ([8]; pH 1.4, after 6 days): 15%
degradation in human blood serum over 24 h [3, 9]: completely resistant
Compound: CSc1nc(N)c2ncn([C@@H]3O[C@H](COP(=O)(O)C(Cl)(Cl)P(=O)(O)O)[C@@H](O)[C@H]3O)c2n1 [analogue 14, 2-MeS-Rα,β-dichloromethylene-ADP]

Compound: BP(=O)(OC[C@H]1O[C@@H](n2cnc3c(N)nc(SC)nc32)[C@H](O)[C@@H]1O)OP(=O)(O)C(F)(F)P(=O)(O)O (stereo partly drawn) [analogue 10B, 2-MeS-adenosine-5′-O-(α-boranotriphosphate)-β,γ-CF2]
fold reduction in P2Y1R activity vs analogue 8 (turkey P2Y1 receptor; replacement of nonbridging oxygen with BH3): 3 fold
t1/2 of hydrolysis at pH 1.4 [8]: ~8 h

Compound: BP(=O)(OCC1OC(n2cnc3c(N)nc(SC)nc32)C(O)C1O)OP(=O)(O)C(Cl)(Cl)P(=O)(O)O (stereo not drawn) [analogue 12, α-borano-β,γ-CCl2-2-MeS-ATP]
resistance to hydrolysis by alkaline phosphatase [4]: completely resistant

Compound: 2-MeS-α-borano-ATP (A-isomer) [analogue 4A]
EC50 (P2Y1R): 2.6 nM

Compound: α-B,β,γ-CH2-ATP [analogue 2]
t1/2 of hydrolysis at pH 1.4 [2]: 19 h
